Hits are enriched below; roughly 2.3% of the tested compounds scored in any of these assays.
ATG4B inhibitor: inhibitors of human ATG4B cysteine protease; ATG4B cleavage of LC3-PLA2, NBD-HPC fluorescence, 1 h; inhibition, % at 8.33 µM; 0.51% of 340,000 active; in the data active = inhibition above about 40%
Target sequence (Q9Y4P1 whole entry, looked up): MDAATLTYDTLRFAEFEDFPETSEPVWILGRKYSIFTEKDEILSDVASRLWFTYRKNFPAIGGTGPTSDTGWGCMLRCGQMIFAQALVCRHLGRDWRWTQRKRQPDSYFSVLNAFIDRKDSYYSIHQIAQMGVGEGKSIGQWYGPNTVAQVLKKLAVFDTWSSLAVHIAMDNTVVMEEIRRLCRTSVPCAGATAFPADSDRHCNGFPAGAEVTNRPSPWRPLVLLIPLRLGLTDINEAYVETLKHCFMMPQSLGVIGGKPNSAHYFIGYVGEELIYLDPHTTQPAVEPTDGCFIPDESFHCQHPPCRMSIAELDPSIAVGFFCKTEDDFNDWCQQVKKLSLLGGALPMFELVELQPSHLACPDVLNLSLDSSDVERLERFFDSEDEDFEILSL
CAL PDZ FP-1: blocks peptide binding to the human CAL PDZ domain; 0.92% of 300,000 active; inhibition, % at 24.9 µM; AID 602252; Q9HD26; purified CAL PDZ, TMR-peptide fluorescence polarization, 1 h;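 active = mean inhibition of at least 30% with at least half of replicates also reaching 30%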;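 note: 0% = DMSO neutral control and 100% = excess unlabeled competitor peptide PRC23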
CAL PDZ FP-2: blocks peptide binding to human CAL PDZ domain; Q9HD26; purified CAL PDZ, TMR-peptide fluorescence polarization, 1 h; inhibition, % at 20 µM; 0.02% of 330,000 active; AID 504414;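 active = highest replicate inhibition of at least 40%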;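 note: plate controls were DMSO neutral control wells for no effect and unlabeled competitor peptide control wells for full effect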
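Assay system – tagged CAL PDZ protein CerCALP, purified · Timing – 1 h at RT · Compound – single point, 20 µM · Measured by – fluorescence polarization from S- and P-plane intensities, G-factor corrected · Evaluation – inhibition from polarization loss · Probe or stimulus – TMR reporter peptide T*-PRC34 · Buffer or medium – pH 7.4 phosphate-saline buffer, reducing agent, detergent, IgG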
SR-BI uptake up: enhances SR-BI lipid uptake from DiI-HDL | 0.096% of 320,000 active | CHO ldlA[mSR-BI] cells, DiI-HDL uptake fluorescence, 3 h; 100 = double the neutral-control signal | activation, % at 12.5 µM | AID 504775;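 active = mean replicate activation of at least 60% and every replicate at or above 60%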;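 note: 0% = median plate neutral-control signal and 100% = twice that signal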
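Assay system: CHO ldlA[mSR-BI] cells, LDL receptor-null, SR-BI overexpressing; medium: Ham's F12 with 0.5% BSA, HEPES 25 mM, pH 7.4; also added: DiI-HDL 10 µg/mL; timing: 3 h uptake period with compound, 37 °C; signal: DiI fluorescence, bottom read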
SR-BI HDL uptake: inhibitors of mouse SR-BI mediated HDL lipid uptake; ldlA[mSR-BI] CHO cells, DiI-HDL uptake fluorescence, 3 h; 0.96% of 320,000 active; inhibition, % at 12.5 µM; Q61009; AID 488896;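 active = mean replicate inhibition of at least 70% and a set share of replicates each scoring 70 or more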;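 note: 0% = median of neutral control wells and 100% = median of positive control wells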
ATG4B conf: ATG4B (human) inhibition, single-dose confirmed; shares compounds with ATG4B inhibitor; ATG4B protease fluorescent substrate cleavage assay; 92% of 320 active; inhibition, % at 8.33 µM; in the data active = inhibition above about 39%
PLA2 ctr: inhibits human PLA2, flagging false ATG4B inhibitors; inhibition, % at 8.33 µM; 66% of 1,600 active; purified PLA2, NBD-C6-HPC fluorescence, 45 min; shares compounds with ATG4B inhibitor; in the data active = inhibition above about 50%
Target sequence (P04054 whole entry, looked up): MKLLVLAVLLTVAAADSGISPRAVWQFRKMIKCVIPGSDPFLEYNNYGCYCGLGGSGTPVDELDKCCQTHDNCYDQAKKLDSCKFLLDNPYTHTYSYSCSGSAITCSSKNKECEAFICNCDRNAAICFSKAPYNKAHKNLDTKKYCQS
Starred values were filed as active, the others as inactive; x = no result shown.

SMILES	ATG4B inhibitor	CAL PDZ FP-1	CAL PDZ FP-2	SR-BI uptake up	SR-BI HDL uptake	PLA2 ctr	others
O=[N+]([O-])c1ccccc1N/N=C/c1ccccc1	-4	21	-1	3	-3	x
O=C(N[C@@H]1C/C=C\C[C@H](CC(=O)N(CCO)Cc2ccccc2)C(=O)N[C@@H](Cc2ccccc2)COC1=O)OCC1c2ccccc2-c2ccccc21	19	-5	0	-46	46	x
Cc1cc2nc(C3CCN(C(=S)NCCCOC(C)C)CC3)[nH]c2cc1C	-11	-3	-8	0	0	x
NC(=O)CSc1nnc(CNc2cccc(Cl)c2)n1CCc1ccccc1	49*	-15	-1	-4	4	66*
O=C(COc1ccccc1Cl)N1CCN(c2ccccn2)CC1	92*	-3	-2	-2	2	-5
Cc1ccc(C)c(C(C)NC(=S)NCc2ccc(F)cc2)c1 (configuration not stated)	49*	-3	-2	-21	21	50*
CCCc1nc2c(=O)n(C)c(=O)nc-2n(C)n1	77*	5	1	6	-6	0	ATG4B conf=29
Cc1ccc(NS(=O)(=O)c2cc([N+](=O)[O-])ccc2NNC(=S)Nc2cc(C)ccc2C)c(C)c1	58*	x	0	-79	79*	73*
O=CNCCCc1nc2ccccc2n1CCc1ccccc1	0	-2	0	-6	6	x
CCN(Cc1ccccc1)C(=O)C1CCN(c2ncnc3c2nc2n3CCCCC2)CC1	45*	-2	-2	-24	24	53*
COc1ccc(N2C(=NC(=O)C3CCCO3)SC3CS(=O)(=O)CC32)cc1 (configuration not stated)	0	-1	-3	3	-3	x
CCCc1c(C)c2cccc(C)c2[nH]c1=O	3	-6	x	1	-1	x
O=C(NCc1cccc(Cl)c1)c1ccc(CS(=O)Cc2ccc(Cl)cc2)o1 (configuration not stated)	60*	-7	-2	-33	33	63*
COC1=CC(=O)c2c(ccc3ncnc(N)c23)C1=O	62*	-3	1	18	-18	-12	ATG4B conf=49*
CCN1C(=O)[C@H]2[C@@H](c3ccc(-c4ccc(OC)cc4)c(OC)c3)N[C@@](CC(C)C)(C(=O)OC)[C@H]2C1=O	-10	-2	0	-35	35	x
O=C(N/N=C1\CC(c2ccccc2)Oc2ccccc21)c1ccc(O)cc1 (configuration not stated)	43*	-4	-3	x	x	55*
Cc1ccc2c(C)c(C(=O)N(C)Cc3nccn3C)oc2c1C	-8	0	-2	-18	18	x
CC(C)(C)c1ccc(-c2nc(C#N)c(N3CCC(C(N)=O)CC3)o2)cc1	56*	-2	-1	21	-21	56*
O=C(CCC(=O)N(CC(=O)NC1CCCCC1)Cc1cccs1)Nc1nccs1	-5	4	0	-9	9	x
CCCC(C(=O)NC(C)(C)CC)N(Cc1ccco1)C(=O)CNS(=O)(=O)c1ccccc1 (configuration not stated)	-3	x	-1	x	x	x
COc1cccc(C(=O)N(C)CC2CCN(CCc3cccc(C(F)(F)F)c3)CC2)c1	-3	x	-4	-2	2	x
CC(OC(=O)CC1CCCC1)C(=O)Nc1ccc(Cl)cn1 (configuration not stated)	7	-6	1	-2	2	x
O=C(NNC(=O)c1ccc(Br)s1)c1csc(N2CCOCC2)n1	10	-7	-1	15	-15	x
O=C(O)c1ccc(CSc2nc3ccccc3c(=O)n2-c2ccccc2)cc1	41*	x	-1	4	-4	59*
N#Cc1ccccc1NC(=O)c1ccc2c(Cl)c3c(nc2c1)CCCC3	48*	-1	-1	-53	53	49
SMILES	ATG4B inhibitor	CAL PDZ FP-1	CAL PDZ FP-2	SR-BI uptake up	SR-BI HDL uptake	PLA2 ctr	others
CCOC(=O)c1c(NC(=S)NCCc2ccccc2)sc2c1CC(C(C)C)OC2 (configuration not stated)	-14	-3	-1	5	-5	x
CC1(C)C(/C=C/C=C/C=C/C=C2\N(CCCCS(=O)(=O)O)c3ccc4ccccc4c3C2(C)C)=[N+](CCCCS(=O)(=O)[O-])c2ccc3ccccc3c21	90*	-9	2	-27	27	95*
N#Cc1c(N)[nH]c(=S)c(C#N)c1-c1ccccc1	3	x	0	-3	3	x
S=c1[nH]nc(-c2ccc3ccccc3n2)n1-c1ccc(Cl)cc1	14	-2	0	27	-27	x
CCOC(=O)CSc1nnc(CNC(=O)c2cccc(C)c2)n1-c1ccccc1OC	-8	-1	x	10	-10	x
COc1ccc(NS(=O)(=O)c2ccc3c(c2)[C@H]2C=CC[C@H]2[C@@H](c2ccc(C(=O)O)cc2)N3)cc1	78*	-3	-2	-5	5	48	ATG4B conf=31
CCCCc1ccc(NC(=S)NCc2cccc(OC)c2)cc1	80*	0	-3	-32	32	79*
FC(F)(F)c1cccc(CNC(=S)Nc2ccccc2)c1	49*	-4	-3	-28	28	61*
CC1=CCC[C@@H]2[C@@](C)(CC/C(C)=C/C(=O)O)[C@H](C)CC[C@@]12C	79*	-1	0	15	-15	81*
O=C(CCc1nc2ccccc2c(=O)[nH]1)N1CCN(S(=O)(=O)c2cccc(F)c2)CC1	-4	0	-3	18	-18	x
COc1ccc(NC(=S)NNc2ccc([N+](=O)[O-])cc2S(=O)(=O)Nc2ccc(C)cc2C)cc1	43*	-3	0	-77	77*	57*
CC(=O)Nc1ccc(NC(=O)CNC(=O)c2cccc(C)c2)cc1	0	-1	-1	-3	3	x
CCCCOc1ccc(-c2c(C#N)c(N)nc(SCC(N)=O)c2C#N)cc1	53*	-2	-4	18	-18	58*
Nc1c(C(=O)Nc2ccccc2)c2nc3ccccc3nc2n1-c1ccc(O)cc1	-5	-8	-3	-16	16	x
COc1cc(OC)cc(C(=O)Nc2nc(CC(=O)NCc3ccc(F)cc3)cs2)c1	0	-5	-1	-53	53	x
Cc1ccc(C(=O)Nc2ccc(F)c(S(=O)(=O)N3CCOCC3)c2)s1	-3	-1	-1	-34	34	x
NC(=O)C1CCN(c2nc(-c3cccs3)cs2)CC1	45*	-1	-1	-24	24	54*

Screening data from PubChem.
